Screens: PubChem BioAssay, several laboratories
Mdm2 ligase inh = inhibitors of human Mdm2 E3 ubiquitin ligase; 210,000 compounds, 0.11% hits; signal enhancement, % at 5 µM; cell-based MDM2 ubiquitination luciferase reporter, 2 h; 0 = plate control, 100 = twice control, blank-subtracted; Q00987;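 active means signal enhancement of 30% or more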;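 further: luminescence tracks abundance of the self-degrading MDM2-luciferase fusion protein; higher signal means inhibition of MDM2 E3 ligase activity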
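Assay system: mammalian cells stably expressing self-ubiquitinating, self-degrading MDM2 E3–luciferase fusion. Quantity: 2000 cells in each well. Medium: DMEM culture medium. Compound dosing: single-point 5 µM. Timing: cell settling 4 h, compound treatment 2 h, both 37 °C. Technique: luciferase luminescence. Read-out basis: percent signal gain over controls, blank-subtracted. Benchmarks: plate controls and plate blanks.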
PKD1 kinase inh = inhibitors of human PKD1 kinase; 200,000 compounds, 0.056% hits; Q15139; inhibition, % (concentration not given with the values); PKD1 kinase fluorescence polarization assay; AID 797; in the data active means inhibition above about 50%
Arbovirus anti = blocks arbovirus infection | arbovirus infection cell-based antiviral screen | inhibition, % at 10 µM | 200,000 compounds, 0.37% hits; in the data active means inhibition above about 30%
KCC2 mod = modulators of human KCC2 chloride dependent transport | AID 1456 | KCC2 cells, thallium flux FluoZin-2 fluorescence | Q9H2X9 | 190,000 compounds, 2.2% hits | B-score of Tl+ flux slope (higher = more flux/activation; lower = inhibition) at 10 µM;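 active means thallium flux slope and its plate-corrected score both differing from the plate sample mean at a set confidence after two filtering rounds, in either direction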;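 further: slope of fluorescence scaled to starting intensity during 10 to 20 s after thallium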
ROMK mod = human ROMK K+ channel modulation, primary screen | 130,000 compounds, 2% hits | Tet-inducible ROMK, thallium flux fluorescence; actives lie on both sides | B-score at 10 µM;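 active means signal ratio slope over the read window, or its plate-corrected B-score, at least 3 SD from the plate mean, either direction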;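 further: B-score of the F/F0 ratio slope over 7 to 12 s after thallium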
Target sequence (P48048 whole entry, looked up): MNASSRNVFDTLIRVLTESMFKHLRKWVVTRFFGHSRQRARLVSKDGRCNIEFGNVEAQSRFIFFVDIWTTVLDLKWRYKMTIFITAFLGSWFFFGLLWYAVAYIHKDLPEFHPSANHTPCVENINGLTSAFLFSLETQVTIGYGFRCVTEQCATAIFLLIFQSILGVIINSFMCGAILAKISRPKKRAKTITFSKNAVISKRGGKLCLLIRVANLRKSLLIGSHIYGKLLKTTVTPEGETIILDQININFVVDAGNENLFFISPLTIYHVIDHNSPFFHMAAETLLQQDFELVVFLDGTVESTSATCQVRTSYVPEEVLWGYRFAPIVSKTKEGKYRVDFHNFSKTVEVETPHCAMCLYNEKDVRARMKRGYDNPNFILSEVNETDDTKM
Calpain2 inh = calpain II (pig) inhibition | inhibition, % at 16 µM | purified calpain II, fluorogenic peptide substrate, 30 min | 220,000 compounds, 0.37% hits;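 active means inhibition above about 50%, limit read from the data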
KCC2 secondary = confirmation of human KCC2 transport modulators | normalised thallium flux (F/F0 slope) at 10 µM | shares compounds with KCC2 mod | HEK293-KCC2, thallium flux, FluoZin2 fluorescence; stronger effect = higher value | 3,700 compounds, 15% hits;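 active means thallium flux slope above the same plate's solvent-only control mean plus 3 SD; inconclusive means the two replicate wells disagree; inactive means no significant difference from solvent-only control wells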
KCC2 bumet counter = thallium flux despite bumetanide block in KCC2 cells, secondary assay 3 | shares compounds with KCC2 mod | HEK293-KCC2 + bumetanide/ouabain, thallium flux FluoZin2; stronger effect = higher value | normalized thallium flux at 10 µM | 3,700 compounds, 49% hits | AID 1714;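 active means thallium entry rate above the same plate's blocked-transporter control wells by more than 3 SD; inconclusive means the two repeat wells disagree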;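 further: raw slope of fluorescence over initial fluorescence between 10 and 20 s after thallium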
KCC2 sec2 = KCC2 (human) modulation, second secondary assay; shares compounds with KCC2 mod; HEK293-KCC2, thallium flux FluoZin2 fluorescence; actives lie on both sides; F/F0 rise rate, 10–20 s post-thallium; 3,700 compounds, 23% hits; normalized thallium flux at 10 µM;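 active means thallium flux slope more than 3 SD above or below the plate's solvent-only control mean, mostly below; inconclusive means the two repeat wells disagreed; inactive means no significant shift from solvent-only controls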
HEK293 Tl flux = parental HEK flux effect, counter-screen; shares compounds with KCC2 mod; 3,700 compounds, 46% hits; AID 1716; HEK293 parental cells, thallium flux FluoZin2, ouabain; baseline-ratio fluorescence slope, 10–20 s after thallium; thallium flux rate (normalised fluorescence) at 10 µM;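 active means thallium flux rate significantly above the same plate's solvent-only control wells, beyond their mean plus 3 SD; inconclusive means the two replicate wells gave conflicting results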
KCC2 ouabain = modulates human KCC2 on retest with ouabain. shares compounds with KCC2 mod. HEK293-KCC2, thallium flux FluoZin2 fluorescence; bidirectional: low = inhibitor, high = activator. raw Tl+ flux slope (below DMSO = inhibition, above = activation) at 10 µM. 3,700 compounds, 48% hits. AID 1717;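 active means thallium flux slope beyond 3 SD from same-plate DMSO control mean in most replicates, usually higher, sometimes lower; inconclusive means repeat tests gave conflicting results; inactive means no significant difference from controls in most replicates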;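 further: slope of initial-normalized fluorescence between seconds 10 and 20 after thallium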
HEK293 Tl flux2 = acts in parental HEK cells, second KCC2 counter-screen; 3,700 compounds, 33% hits; shares compounds with KCC2 mod; thallium flux slope at 10 µM; HEK293 parental, thallium flux FluoZin-2 fluorescence slope;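 active means thallium flux slope above the same plate's solvent-control mean plus 3 SD in both duplicate wells; inconclusive means duplicate wells that disagreed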;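 further: run without ouabain in cells lacking the KCC2 cotransporter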
Each line names hits and unclear results; the compound was inactive in the other large screens (follow-up assays come after a bar, where shown). An excerpt weighted towards active compounds, which were near 3.7% of everything screened.

O=C(Cc1ccccc1)NNc1c2ccccc2nc2ccccc12	none
O=[N+]([O-])c1ccc(Sc2cccc3cccnc23)c([N+](=O)[O-])c1	none (no result: KCC2 mod) | KCC2 secondary 0.015 | KCC2 bumet counter 0.053 | KCC2 sec2 inactive | HEK293 Tl flux inconclusive | KCC2 ouabain 0.035 | HEK293 Tl flux2 inactive
Oc1[nH]c2ccccc2c1/C=N/c1nccs1	KCC2 mod 15.1 (no result: ROMK mod) | KCC2 secondary 0.0132 | KCC2 bumet counter 0.0231 | KCC2 sec2 inactive | HEK293 Tl flux inconclusive | KCC2 ouabain inconclusive | HEK293 Tl flux2 inconclusive
COc1cc(CNc2ncnc3c2[nH]c2ccc(C)cc23)cc(OC)c1	none (no result: PKD1 kinase inh, Arbovirus anti)
CCC(OC(=O)C1=Cc2ccccc2OC1)C(=O)NCc1ccco1 (stereo unspecified)	KCC2 mod -2.8 | KCC2 secondary inactive | KCC2 bumet counter inactive | KCC2 sec2 inactive | HEK293 Tl flux inactive | KCC2 ouabain inconclusive | HEK293 Tl flux2 inactive
COc1ccc(C(=O)CSC2=C(C#N)C3(CCCCC3)C(C#N)=C(N)N2)cc1	none | KCC2 secondary inactive | KCC2 bumet counter inactive | KCC2 sec2 inactive | HEK293 Tl flux 0.0064 | KCC2 ouabain 0.016 | HEK293 Tl flux2 inactive
CSc1nc2[nH]c3c(c2c2ncnn12)CCCC3	none | KCC2 secondary inactive | KCC2 bumet counter inactive | KCC2 sec2 inactive | HEK293 Tl flux inactive | KCC2 ouabain inactive | HEK293 Tl flux2 inactive
CCOC(=O)C1CCN(C2CC(=O)N(c3cccc(Cl)c3)C2=O)CC1 (stereo unspecified)	KCC2 mod 3 (no result: ROMK mod) | KCC2 secondary inactive | KCC2 bumet counter 0.0085 | KCC2 sec2 inactive | HEK293 Tl flux inactive | KCC2 ouabain inactive | HEK293 Tl flux2 inactive
Cc1[nH]n(-c2ccccc2)c(=O)c1/C=N/N(c1ccccc1)c1ccccc1	KCC2 mod 68 | KCC2 secondary inconclusive | KCC2 bumet counter 0.11 | KCC2 sec2 0.072 | HEK293 Tl flux 0.063 | KCC2 ouabain 0.088 | HEK293 Tl flux2 0.061
N#CC1=C(N)NC(SCC(=O)c2ccc(Br)cc2)=C(C#N)C12CCCCC2	none
Cc1cccc(/N=C/c2c(C)[nH]n(-c3ccccc3)c2=O)n1	KCC2 mod 18 (no result: PKD1 kinase inh, Arbovirus anti, ROMK mod) | KCC2 secondary inactive | KCC2 bumet counter 0.032 | KCC2 sec2 inactive | HEK293 Tl flux 0.012 | KCC2 ouabain inconclusive | HEK293 Tl flux2 inconclusive
O=C(NC(=S)Nc1cc(Cl)ccc1O)c1cccc(Br)c1	KCC2 mod 6.52 (no result: PKD1 kinase inh, Arbovirus anti, ROMK mod) | KCC2 secondary inactive | KCC2 bumet counter 0.0309 | KCC2 sec2 inactive | HEK293 Tl flux 0.0137 | KCC2 ouabain 0.0271 | HEK293 Tl flux2 0.0177
O=[N+]([O-])c1ccc(NC2CCN(Cc3ccccc3)CC2)c([N+](=O)[O-])c1	KCC2 mod -5.2 | KCC2 secondary inactive | KCC2 bumet counter inactive | KCC2 sec2 0.022 | HEK293 Tl flux inactive | KCC2 ouabain inconclusive | HEK293 Tl flux2 inactive
N#C/C(=C\c1c[nH]c2ccccc12)c1nnc2n1CCCCC2	none (no result: ROMK mod)
CCC(C)n1c(=S)[nH]c2ccccc2c1=O (stereo unspecified)	KCC2 mod 101 | KCC2 secondary 0.0422 | KCC2 bumet counter 0.142 | KCC2 sec2 0.0546 | HEK293 Tl flux 0.133 | KCC2 ouabain 0.11 | HEK293 Tl flux2 0.0392
CCOC(=O)c1c(Cc2cccc(Cl)c2)c[nH]c1C	none (no result: ROMK mod)
CCOC(=O)NC(=S)Nc1ccc(C(C)(C)C)cc1	KCC2 mod 139 (no result: PKD1 kinase inh, Arbovirus anti) | KCC2 secondary 0.026 | KCC2 bumet counter 0.085 | KCC2 sec2 inactive | HEK293 Tl flux 0.065 | KCC2 ouabain 0.067 | HEK293 Tl flux2 0.02
COC(=O)c1cccn(CC(=O)c2ccc(Cl)cc2Cl)c1=O	none
O=C(NC(=S)Nc1cccc2ncccc12)c1ccccc1	KCC2 mod 4.47 | KCC2 secondary inactive | KCC2 bumet counter 0.00996 | KCC2 sec2 inactive | HEK293 Tl flux 0.0111 | KCC2 ouabain inactive | HEK293 Tl flux2 inconclusive
COc1ccc(C(=O)NC(=S)N2CCN(C)CC2)cc1Br	none
O=C(N/C(=C/C=C/c1ccccc1)C(=O)N1CCOCC1)c1ccccc1Br	none
CC1CCCCN1CC(=O)Nc1cc(S(=O)(=O)N2CCOCC2)ccc1N1CCCC1 (stereo unspecified)	none
CCCCn1c(SCC(=O)Nc2ccc3c(c2)OCO3)nc2c1c(=O)n(C)c(=O)n2C	none (no result: KCC2 mod)
CC(=O)O/N=C(\N)Cc1ccc(-c2csnn2)cc1	none (no result: PKD1 kinase inh, Arbovirus anti, KCC2 mod, ROMK mod)
Cc1cc([N+](=O)[O-])cc(/C=N/n2c(C)nc3ccccc3c2=O)c1O	KCC2 mod -3.3 (no result: PKD1 kinase inh, Arbovirus anti) | KCC2 secondary inactive | KCC2 bumet counter inconclusive | KCC2 sec2 inactive | HEK293 Tl flux inactive | KCC2 ouabain inconclusive | HEK293 Tl flux2 inactive
CC1(CCc2ccccc2)NC(=O)N(Cc2nnc(-c3ccccc3Br)o2)C1=O (stereo unspecified)	none (no result: KCC2 mod) | KCC2 secondary inactive | KCC2 bumet counter inactive | KCC2 sec2 0.0242 | HEK293 Tl flux inactive | KCC2 ouabain 0.0163 | HEK293 Tl flux2 inactive
CC1Cc2ccccc2N1C(=O)CSc1nnnn1C (stereo unspecified)	none
Cc1[nH]n(-c2ccccc2)c(=O)c1C=Nc1cccc(F)c1	KCC2 mod 4.6 (no result: PKD1 kinase inh, Arbovirus anti, ROMK mod) | KCC2 secondary inactive | KCC2 bumet counter 0.033 | KCC2 sec2 inactive | HEK293 Tl flux 0.016 | KCC2 ouabain inactive | HEK293 Tl flux2 inconclusive
O=C1CC(c2ccccc2Cl)c2c(sc3c(=O)[nH]c(CCl)nc23)N1 (stereo unspecified)	none (no result: PKD1 kinase inh, Arbovirus anti)
